Experimental data: ChEMBL document CHEMBL1122411 (J Med Chem, 1983)
Several values for one entry are separate records, joined by “and”; a condition that tells them apart may be missing. Equal values may be shown once.

Legend:
Type in all cases: functional
Mus musculus [1] = species: Mus musculus; assay: Percentage increase in life span after 17-22 days
Summary of the method: (§1)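 Male B6D2F1J mice (20–25 g), randomized after i.p. inoculation with 10^5 L1210 ascitic leukemia cells on day 0. Drug in water, pH 7.5–8.0, given i.p. on a q2d×5, qd×9 (from day 1) or b.i.d.×10 schedule; 5 mice per group. %ILS = [(T/C) − 1]100 from median survival days of treated versus control mice. Range is survival days.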

Mus musculus [2] = assay: Toxicity in mice after 15-17 days at a dose of 0.5 mg/kg/day; value is 16/8
Mus musculus [3] = assay: Toxicity in mice after 15-17 days at a dose of 0.75 mg/kg/day; value is 17/8
Mus musculus [4] = assay: Weight change on day 7 in L1210 Lymphoid Leukemia in mice at a dose of 10 mg/kg/day (qd x5)
Mus musculus [5] = assay: Weight change on day 7 in L1210 Lymphoid Leukemia in mice at a dose of 2 mg/kg/day (qdx9)
Summary of the method: (§2)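 Male B6D2F₁J mice (20–25 g) bearing ip L1210 ascites (10⁵ cells, day 0) were used, 5 per group. Drug was given ip in water at pH 7.5–8.0 from day 1 on q2d×5, qd×9 or b.i.d.×10 schedules. Animals were weighed after 7 days and percent weight change recorded.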

Mus musculus [6] = assay: Weight change on day 7 in L1210 Lymphoid Leukemia in mice at a dose of 0.5 mg/kg/day (b.i.d. x10); summary of the method: as §2
Mus musculus [7] = assay: Weight change on day 7 in L1210 Lymphoid Leukemia in mice at a dose of 0.75 mg/kg/day (b.i.d. x10); summary of the method: as §2
L1210 = assay: cytotoxicity against L1210 cells; details: Mus musculus, read-out: ID50 (the source's name)
Mus musculus [8] = assay: Toxicity in mice after 11-22 days at a dose of 6 mg/kg/day; value is 21/9
Mus musculus [9] = assay: Weight change on day 7 in L1210 Lymphoid Leukemia in mice at a dose of 0.25 mg/kg/day (b.i.d. x10); summary of the method: as §2
Mus musculus [10] = assay: Toxicity in mice after 12-15 days at a dose of 0.25 mg/kg/day; value is 13/8
Mus musculus [11] = assay: Toxicity in mice after 14-18 days at a dose of 2 mg/kg/day; value is 16/9
Mus musculus [12] = assay: Weight change on day 7 in L1210 Lymphoid Leukemia in mice at a dose of 6 mg/kg/day (qdX9)
Summary of the method: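 Male B6D2F1J mice (20–25 g) were inoculated i.p. with 10⁵ L1210 ascites cells on day 0 and randomized into groups of 5. Drug in water at pH 7.5–8.0 was given i.p. daily for 9 days (qd×9) from day 1. Animals were weighed after 7 days, and the % body-weight change was recorded under a standard NCI protocol.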

Mus musculus [13] = species: Mus musculus; assay: Toxicity in mice after 17-22 days at a dose of; value is 20/9
Mus musculus [14] = assay: Weight change on day 7 in L1210 Lymphoid Leukemia in mice at a dose of 15 mg/kg/day (qd x5); details: in the assay text read “q2dx5” for “qdx5”; summary of the method: as §2
Mus musculus [15] = species: Mus musculus; assay: Percentage increase in life span after 11-22 days; summary of the method: as §1
Mus musculus [16] = assay: Weight change on day 7 in L1210 Lymphoid Leukemia in mice at a dose of 4 mg/kg/day (qdX9); summary of the method: as §2
Mus musculus [17] = species: Mus musculus; assay: 1Percentage increase in life span after 12-15 days; summary of the method: as §1
Mus musculus [18] = species: Mus musculus; assay: Percentage increase in life span after 14-18d ays; summary of the method: as §1
Mus musculus [19] = species: Mus musculus; assay: Percentage increase in life span after 12-19 days; summary of the method: as §1
Mus musculus [20] = assay: Toxicity in mice after 12-19 days at a dose of 4 mg/kg/day; value is 17/9
Mus musculus [21] = assay: Toxicity in mice after 14-18 days at a dose of 10 mg/kg/day; value is 17/9

CN(Cc1cnc2nc(N)nc(N)c2n1)c1ccc(C(=O)N[C@@H](CCC(=O)O)C(=O)O)cc1 [METHOTREXATE]
ILS (Mus musculus [1]): 122%
T/C (Mus musculus [2]): 16
T/C (Mus musculus [3]): 17
Weight change (Mus musculus [4]): 11%
Weight change (Mus musculus [5]): 6%
Weight change (Mus musculus [6]): 1%
Weight change (Mus musculus [7]): 3%
IC50 (L1210): 20 nM
T/C (Mus musculus [8]): 21
Weight change (Mus musculus [9]): 1%
T/C (Mus musculus [10]): 13
T/C (Mus musculus [11]): 16
Weight change (Mus musculus [12]): -2%
T/C (Mus musculus [13]): 20
Weight change (Mus musculus [14]): 8%
ILS (Mus musculus [15]): 133%
Weight change (Mus musculus [16]): -2%
ILS (Mus musculus [17]): 63%
ILS (Mus musculus [18]): 89% and 78%
ILS (Mus musculus [19]): 89%
T/C (Mus musculus [20]): 17
T/C (Mus musculus [21]): 17
